Source: ChEMBL document CHEMBL2384986, “Re-evolution of the 2-phenylquinolines: ligand-based design, synthesis, and biological evaluation of a potent new class of Staphylococcus aureus NorA efflux pump inhibitors to combat antimicrobial resistance” (J Med Chem, 2013)
Calls of active or inactive are those of the source. The rule behind the calls is not given here.

Legend:
Staphylococcus aureus [1] = experiment: Antibacterial activity against Staphylococcus aureus 1199B overexpressing NorA and grlA A116E mutant assessed as growth inhibition by microdilution method; format: functional
Method in brief: (§1)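 Broth microdilution MIC per CLSI guidelines for intrinsic antistaphylococcal activity; highest concentration tested 100 μg/mL. SA-1199 is the norA wild-type parent, SA-1199B overexpresses norA and carries GrlA A116E, and SA-K2378 overexpresses norA from multicopy plasmid pCU1 in the norA-deleted SA-K1902 background.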

[2] = biological target: Quinolone resistance protein NorA (Staphylococcus aureus, UniProt P0A0J7); experiment: Inhibition of NorA in Staphylococcus aureus 1199B harboring grlA A116E mutant assessed as inhibition of ethidium bromide efflux measured for 5 mins by fluorometric analysis
Method in brief: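 Fluorometric EtBr efflux assay in SA-1199B (norA overexpressing, GrlA A116E) over a 5 min time course, compared with no-inhibitor control. Increasing inhibitor concentrations were tested, and IC50 was read by inspection of the dose-response plots. Usually run in duplicate.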

[3] = biological target: T1, Quinolone resistance protein NorA (Staphylococcus aureus) (UniProt P0A0J7); experiment: Inhibition of NorA in Staphylococcus aureus 1199B harboring grlA A116E mutant assessed as inhibition of ethidium bromide efflux at 50 uM measured for 5 mins by fluorometric analysis relative to control
T1 sequence (whole entry): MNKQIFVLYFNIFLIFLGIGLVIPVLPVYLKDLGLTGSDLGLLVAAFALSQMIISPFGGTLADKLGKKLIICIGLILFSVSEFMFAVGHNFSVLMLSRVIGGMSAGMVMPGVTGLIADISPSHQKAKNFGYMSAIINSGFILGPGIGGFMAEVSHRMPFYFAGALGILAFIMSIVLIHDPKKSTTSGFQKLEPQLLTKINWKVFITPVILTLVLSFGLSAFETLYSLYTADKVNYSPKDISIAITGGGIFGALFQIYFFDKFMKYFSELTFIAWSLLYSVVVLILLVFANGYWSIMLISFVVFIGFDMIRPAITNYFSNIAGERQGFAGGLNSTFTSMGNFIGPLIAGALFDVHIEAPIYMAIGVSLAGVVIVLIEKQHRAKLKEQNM
Method in brief: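 EtBr loss from SA-1199B (norA overexpressing, GrlA A116E) measured fluorometrically with inhibitor at 50 μM, compared with no-inhibitor control. Read-out is mean total efflux over a 5 min time course, expressed as percent reduction in efflux. Usually run in duplicate.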

Staphylococcus aureus [4] = experiment: Antibacterial activity against Staphylococcus aureus 1199 harboring wild type norA assessed as growth inhibition by microdilution method
Staphylococcus aureus [5] = experiment: Reduction of ciprofloxacin MIC in norA-deficient Staphylococcus aureus K1902 at 0.78 to 100 ug/mL; format: functional, organism-based
Method in brief: (§2)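 Ciprofloxacin MIC determined by CLSI broth microdilution, alone and combined with scalar dilutions of freshly prepared test compound; checkerboard combination format. Strains: ATCC 25923 (wild type), SA-1199 (norA wt), SA-1199B (norA overexpressing, GrlA A116E), SA-K2378 (norA on multicopy pCU1) and SA-K1902 (norA-deleted).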

[6] = biological target: T1, Quinolone resistance protein NorA (Staphylococcus aureus); experiment: Inhibition of wild type NorA in Staphylococcus aureus 1199 assessed as reduction of ciprofloxacin MIC at 0.78 to 100 ug/mL; method in brief: as §2
[7] = biological target: T1, Quinolone resistance protein NorA (Staphylococcus aureus); experiment: Inhibition of NorA in Staphylococcus aureus ATCC 25923 assessed as reduction of ciprofloxacin MIC at 0.78 to 100 ug/mL; method in brief: as §2
[8] = biological target: T1, Quinolone resistance protein NorA (Staphylococcus aureus); experiment: Inhibition of NorA in Staphylococcus aureus K2378 assessed as reduction of ciprofloxacin MIC at 0.78 to 100 ug/mL relative to control; method in brief: as §2
Staphylococcus aureus [9] = experiment: Antibacterial activity against norA-deficient Staphylococcus aureus K1902 assessed as growth inhibition by microdilution method; format: functional
Method in brief: (§3)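 Broth microdilution MIC determination following CLSI guidelines. Strains: wild-type ATCC 25923 and SA-K1902 (norA−). Intrinsic activity was tested up to a top concentration of 100 μg/mL.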

Staphylococcus aureus [10] = experiment: Inhibition of MepA in Staphylococcus aureus K2886 assessed as reduction of ethidium bromide MIC at 0.78 ug/mL relative to control
Method in brief: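 Ethidium bromide MIC by CLSI microdilution, alone and combined with test compound. Strain SA-K2886 is norA-deleted and carries pALC2073-mepA, with mepA under a xyl/tetO promoter; 0.05 μg/mL tetracycline was included throughout to induce expression.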

[11] = biological target: T1, Quinolone resistance protein NorA (Staphylococcus aureus); experiment: Inhibition of NorA in Staphylococcus aureus 1199B harboring grlA A116E mutant assessed as reduction of ciprofloxacin MIC at 3.13 ug/mL relative to control; method in brief: as §2
Staphylococcus aureus [12] = experiment: Reduction of ethidium bromide MIC in mepA-deficient Staphylococcus aureus K2885 at 0.78 to 100 ug/mL; format: functional, organism-based
Method in brief: (§4)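 The strains are norA-deleted S. aureus carrying pALC2073-mepA (K2886) or the empty pALC2073 vector (K2885). Cloned genes are under a xyl/tetO promoter, induced by 0.05 μg/mL tetracycline, which was present in all experiments with these strains. EtBr MICs were determined by CLSI microdilution, with and without test compound.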

Staphylococcus aureus [13] = experiment: Inhibition of MepA in Staphylococcus aureus K2886 assessed as reduction of ethidium bromide MIC at 0.78 to 100 ug/mL; method in brief: as §4
[14] = biological target: T1, Quinolone resistance protein NorA (Staphylococcus aureus); experiment: Inhibition of NorA in Staphylococcus aureus K2378 assessed as reduction of ciprofloxacin MIC at 0.78 ug/mL relative to control; method in brief: as §2
Staphylococcus aureus [15] = experiment: Antibacterial activity against Staphylococcus aureus K2378 overexpressing norA assessed as growth inhibition by microdilution method; format: functional; method in brief: as §1
Staphylococcus aureus [16] = experiment: Antibacterial activity against wild type Staphylococcus aureus ATCC 25923 assessed as growth inhibition by microdilution method; format: functional; method in brief: as §3

Row | SMILES | MIC (Staphylococcus aureus [1]) | IC50 [2] | inhibition [3] | MIC (Staphylococcus aureus [4]) | Activity (Staphylococcus aureus [5]) | inhibition [6] | inhibition [7] | fold change (FC) [8] | also measured
1 | CCCOc1ccc(-c2cc(OCCN3CCN(C)CC3)c3ccccc3n2)cc1 | > 200 µM | 9.7 µM | 91% |  |  |  |  |  | 
2 | CCCOc1ccc(-c2cc(OC3CN4CCC3CC4)c3ccccc3n2)cc1 (stereo not drawn) | > 200 µM | 14.8 µM | 91.3% |  |  |  |  |  | 
3 | CCCOc1ccc(-c2cc(OCCN(CC)Cc3ccccc3)c3ccccc3n2)cc1 | > 200 µM |  | 72.5% |  |  |  |  |  | 
4 | CCCOc1ccc(-c2cc(OCCN3CCC4(CC3)OCCO4)c3ccccc3n2)cc1 | > 200 µM | 8.5 µM | 80.4% | > 100 µg/mL | inactive | inactive | inactive | 4 | 
5 | CCCOc1ccc(-c2cc(OCCN(Cc3ccccc3)Cc3ccccc3)c3ccccc3n2)cc1 |  |  | 0% |  |  |  |  |  | 
6 | CCCOc1ccc(-c2cc(OCCN(C)C)c3ccccc3n2)cc1 | > 249 µM | 9.9 µM | 92% |  |  |  |  |  | 
7 | CCCOc1ccc(-c2cc(OCCN3CCCCCC3)c3ccccc3n2)cc1 | > 200 µM | 6.4 µM | 86% | > 100 µg/mL | inactive | inactive | inactive | 16 | MIC (Staphylococcus aureus [9]): 50 µg/mL; fold change (FC) (Staphylococcus aureus [10]): 16; fold change (FC) [11]: 16; Activity (Staphylococcus aureus [12]): inactive; inhibition (Staphylococcus aureus [13]): Active; fold change (FC) [14]: 16; MIC (Staphylococcus aureus [15]): 50 µg/mL; MIC (Staphylococcus aureus [16]): > 100 µg/mL
8 | O=C(O)c1cn(C2CC2)c2cc(N3CCNCC3)c(F)cc2c1=O [CIPROFLOXACIN] |  |  |  | 0.63 µg/mL |  |  |  |  | MIC (Staphylococcus aureus [9]): 0.63 µg/mL; MIC (Staphylococcus aureus [15]): 2.5 µg/mL; MIC (Staphylococcus aureus [16]): 0.31 µg/mL
9 | CCCOc1ccc(-c2cc(OCCN3CCC(=O)CC3)c3ccccc3n2)cc1 | > 200 µM |  | 71.7% |  |  |  |  |  | 
10 | CCCOc1ccc(-c2cc(OCCN3C(=O)c4ccccc4C3=O)c3ccccc3n2)cc1 |  |  | 8.3% |  |  |  |  |  | 
11 | CCCOc1ccc(-c2cc(OCCCN(C)C)c3ccccc3n2)cc1.Cl | > 200 µM | 3.9 µM | 90.6% | > 100 µg/mL | inactive | inactive | inactive | 4 | MIC (Staphylococcus aureus [9]): 25 µg/mL; Activity (Staphylococcus aureus [12]): inactive; inhibition (Staphylococcus aureus [13]): Active; MIC (Staphylococcus aureus [15]): 25 µg/mL; MIC (Staphylococcus aureus [16]): > 100 µg/mL
12 | CCCOc1ccc(-c2cc(OCCN(CC)CC)c3ccccc3n2)cc1 | > 200 µM | 8.9 µM |  | > 100 µg/mL | inactive | inactive | inactive | 4 | MIC (Staphylococcus aureus [9]): 50 µg/mL; MIC (Staphylococcus aureus [15]): 50 µg/mL; MIC (Staphylococcus aureus [16]): 100 µg/mL
13 | CCCOc1ccc(-c2cc(OCCN3CCc4cc(OC)c(OC)cc4C3)c3ccccc3n2)cc1 |  |  | 79.6% |  |  |  |  |  | 
14 | CCCOc1ccc(-c2cc(OC3CCCN(C)C3)c3ccccc3n2)cc1 (stereo not drawn) | > 200 µM | 8 µM | 88.2% | > 100 µg/mL | inactive | inactive | inactive | 4 | 
15 | CCCCN(CCCC)CCOc1cc(-c2ccc(OCCC)cc2)nc2ccccc12 | > 200 µM | 9.2 µM | 88.6% |  |  |  |  |  | 
